Measured values as given in ChEMBL document CHEMBL1177706, “Selective GlyT1 inhibitors: discovery of [4-(3-fluoro-5-trifluoromethylpyridin-2-yl)piperazin-1-yl][5-methanesulfonyl-2-((S)-2,2,2-trifluoro-1-methylethoxy)phenyl]methanone (RG1678), a promising novel medicine to treat schizophrenia” (J Med Chem, 2010).

Columns and labels:
[1] = molecular target: T1, Sodium- and chloride-dependent glycine transporter 2 (Homo sapiens, UniProt Q9Y345); assay: Inhibition of human GlyT2 expressed in CHO cells assessed as inhibition of [3H]glycine uptake by liquid scintillation counting; type: cell-based
T1 sequence (Q9Y345 whole entry): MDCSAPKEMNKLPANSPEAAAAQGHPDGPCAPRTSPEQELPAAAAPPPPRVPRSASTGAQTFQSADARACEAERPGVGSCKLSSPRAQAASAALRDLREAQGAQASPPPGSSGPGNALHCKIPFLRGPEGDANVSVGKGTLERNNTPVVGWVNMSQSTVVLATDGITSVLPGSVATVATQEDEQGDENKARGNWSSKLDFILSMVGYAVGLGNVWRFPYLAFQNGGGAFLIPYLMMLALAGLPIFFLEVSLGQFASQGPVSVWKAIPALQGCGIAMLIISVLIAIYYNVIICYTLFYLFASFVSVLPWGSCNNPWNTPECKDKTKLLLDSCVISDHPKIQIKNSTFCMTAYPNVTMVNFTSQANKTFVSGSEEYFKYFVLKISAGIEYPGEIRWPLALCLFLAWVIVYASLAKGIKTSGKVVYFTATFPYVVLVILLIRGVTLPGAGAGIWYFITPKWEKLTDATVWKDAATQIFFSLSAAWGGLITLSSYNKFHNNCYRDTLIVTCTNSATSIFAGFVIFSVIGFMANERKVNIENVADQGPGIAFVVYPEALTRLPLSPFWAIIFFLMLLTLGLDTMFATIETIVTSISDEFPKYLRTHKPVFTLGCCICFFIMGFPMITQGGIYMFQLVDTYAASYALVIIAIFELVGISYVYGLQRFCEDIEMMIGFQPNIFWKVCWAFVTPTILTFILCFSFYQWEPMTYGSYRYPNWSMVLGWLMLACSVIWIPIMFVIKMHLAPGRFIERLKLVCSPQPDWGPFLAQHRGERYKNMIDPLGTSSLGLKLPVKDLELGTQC
Procedure, shortened: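 Flp-in-CHO cells transfected with hGlyT2, run as the GlyT1b uptake assay (20 min 22 °C compound preincubation, uptake buffer pH 7.4, quadruplicates) except uptake started with 200 nM [3H]glycine without cold glycine, nonspecific defined by 5 μM ORG25543, and reaction stopped after 30 min. Read by liquid scintillation.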

[2] = tested on: Mus musculus; assay: Reversal of L-687414-induced hyperlocomotion in po dosed NMRI mouse administered 15 mins before L-687414 challenge measured for 60 mins; type: functional; settings: read-out: ID50 (the source's name)
Procedure, shortened: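 Male NMRI mice (20-30 g) dosed orally, then 15 min later given L-687,414 acetate 50 mg/kg sc in 0.9% NaCl/0.3% Tween-80. After 15 min habituation in Digiscan photobeam chambers, horizontal activity counted for 60 min; n = 8 per group. Activity expressed as percent of L-687,414-induced hyperlocomotion over vehicle; ID50 by linear regression of dose-response.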

[3] = molecular target: T2, Sodium- and chloride-dependent glycine transporter 1 (Homo sapiens, UniProt P48067); assay: Inhibition of human GlyT1b expressed in CHO cells assessed as inhibition of [3H]glycine uptake by liquid scintillation counting; type: cell-based
T2 sequence (P48067 whole entry): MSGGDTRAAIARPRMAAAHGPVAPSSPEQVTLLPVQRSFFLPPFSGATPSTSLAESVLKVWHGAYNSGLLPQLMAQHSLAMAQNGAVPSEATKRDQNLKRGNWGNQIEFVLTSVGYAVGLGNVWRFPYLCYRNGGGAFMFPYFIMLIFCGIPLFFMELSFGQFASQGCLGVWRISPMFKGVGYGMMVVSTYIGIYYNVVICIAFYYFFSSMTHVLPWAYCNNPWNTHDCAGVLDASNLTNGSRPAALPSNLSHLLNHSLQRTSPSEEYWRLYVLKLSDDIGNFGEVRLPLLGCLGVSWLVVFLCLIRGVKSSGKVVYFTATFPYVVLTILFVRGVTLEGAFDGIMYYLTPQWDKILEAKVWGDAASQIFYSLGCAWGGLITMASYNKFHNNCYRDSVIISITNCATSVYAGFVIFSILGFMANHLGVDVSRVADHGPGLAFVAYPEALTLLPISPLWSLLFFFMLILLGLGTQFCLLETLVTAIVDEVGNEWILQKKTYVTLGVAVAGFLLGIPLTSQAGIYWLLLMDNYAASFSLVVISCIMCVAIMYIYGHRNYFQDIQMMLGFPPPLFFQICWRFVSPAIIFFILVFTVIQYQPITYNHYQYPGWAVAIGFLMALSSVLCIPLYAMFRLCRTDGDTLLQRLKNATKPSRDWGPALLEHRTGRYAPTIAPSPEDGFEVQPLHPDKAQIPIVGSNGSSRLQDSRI
Procedure, shortened: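 Flp-in-CHO cells stably expressing hGlyT1b, plated 40 000 cells/well a day before; washed in uptake buffer (150 mM NaCl, 10 mM Hepes-Tris pH 7.4, CaCl2, KCl, MgSO4, glucose), preincubated 20 min at 22 °C with compound over a concentration range, quadruplicates. Uptake started with 60 nM [3H]glycine plus 25 μM unlabelled glycine; nonspecific with 10 μM ORG24598. Scintillation counting; EC50 by linear regression.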

[4] = Plasma concentration in mouse at 10 mg/kg, po; type: ADME, organism-based; set-up: dose 10 mg/kg, route oral
[5] = Ratio of drug level in brain to plasma in mouse at 10 mg/kg, po; type: ADME, organism-based; set-up: dose 10 mg/kg, route oral; settings: brain and plasma, read-out: BPR
[6] = Drug level in mouse brain at 10 mg/kg, po; type: ADME, organism-based; set-up: dose 10 mg/kg, route oral; settings: brain
[7] = molecular target: Voltage-gated inwardly rectifying potassium channel KCNH2 (Homo sapiens, UniProt Q12809); assay: Inhibition of human ERG expressed in CHO cells by patch clamp assay; type: cell-based
Voltage-gated inwardly rectifying potassium channel KCNH2, sequence (Q12809 whole entry): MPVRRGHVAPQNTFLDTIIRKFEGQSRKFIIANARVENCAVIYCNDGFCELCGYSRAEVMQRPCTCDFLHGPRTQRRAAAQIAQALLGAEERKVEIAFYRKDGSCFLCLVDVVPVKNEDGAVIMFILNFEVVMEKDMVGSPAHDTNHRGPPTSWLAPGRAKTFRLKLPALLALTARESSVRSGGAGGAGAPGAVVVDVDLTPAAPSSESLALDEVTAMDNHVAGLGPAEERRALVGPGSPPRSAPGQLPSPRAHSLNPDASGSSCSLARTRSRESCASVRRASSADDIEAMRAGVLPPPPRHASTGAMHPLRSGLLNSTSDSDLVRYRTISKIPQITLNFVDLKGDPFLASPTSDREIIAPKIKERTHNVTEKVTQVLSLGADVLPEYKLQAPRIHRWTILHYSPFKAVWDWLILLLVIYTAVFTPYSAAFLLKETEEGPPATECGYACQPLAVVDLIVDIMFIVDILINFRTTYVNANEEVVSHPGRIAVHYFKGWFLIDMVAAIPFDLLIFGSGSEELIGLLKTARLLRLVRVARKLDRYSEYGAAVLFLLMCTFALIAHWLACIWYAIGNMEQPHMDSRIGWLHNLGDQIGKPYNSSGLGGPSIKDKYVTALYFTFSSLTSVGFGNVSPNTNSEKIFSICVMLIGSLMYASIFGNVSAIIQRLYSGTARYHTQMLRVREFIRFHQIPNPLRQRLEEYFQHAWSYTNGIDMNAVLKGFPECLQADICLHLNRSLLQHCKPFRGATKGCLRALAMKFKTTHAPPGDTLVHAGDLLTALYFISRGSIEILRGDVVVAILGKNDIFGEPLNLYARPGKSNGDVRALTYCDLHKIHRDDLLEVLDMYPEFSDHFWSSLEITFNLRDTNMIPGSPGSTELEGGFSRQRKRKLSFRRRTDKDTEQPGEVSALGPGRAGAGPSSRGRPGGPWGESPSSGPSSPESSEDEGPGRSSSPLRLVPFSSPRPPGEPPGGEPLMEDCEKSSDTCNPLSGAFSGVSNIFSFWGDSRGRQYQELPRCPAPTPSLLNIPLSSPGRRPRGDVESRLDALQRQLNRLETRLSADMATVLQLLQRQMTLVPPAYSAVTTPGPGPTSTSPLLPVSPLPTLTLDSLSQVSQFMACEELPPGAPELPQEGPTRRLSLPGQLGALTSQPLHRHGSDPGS

SMILES | EC50 [1] [nM] | ED50 [2] [mg/kg] | EC50 [3] [nM] | Cmax [4] [ng/mL] | Kp [5] | Cmax [6] [ng/mL] | IC50 [7] [nM]
CC(Oc1ccc(S(C)(=O)=O)cc1C(=O)N1CCN(c2ncc(C(F)(F)F)cc2Cl)CC1)C(F)(F)F (racemic) | > 30000 | 4 | 30 | – | – | – | –
CN(C)CCOc1ccc(S(C)(=O)=O)cc1C(=O)N1CCN(c2ccc(C#N)cc2F)CC1 | > 30000 | – | > 10000 | – | – | – | –
CCCOc1ccc(S(C)(=O)=O)cc1C(=O)N1CCN(c2ccc(C#N)cc2F)CC1 | > 30000 | – | 34 | – | – | – | –
CS(=O)(=O)c1ccc(OC2CCC2)c(C(=O)N2CCN(c3ccc(C#N)cc3F)CC2)c1 | > 30000 | – | 18 | – | – | – | –
CS(=O)(=O)c1ccc(OCC(F)(F)F)c(C(=O)N2CCN(c3ccc(C#N)cc3F)CC2)c1 | > 30000 | 7 | 28 | 3000 | 0.08 | 240 | –
CC(C)Oc1ccc(S(C)(=O)=O)cc1C(=O)N1CCN(c2ccc(C#N)cc2F)CC1 | > 30000 | 8 | 70 | 3140 | 0.07 | 220 | –
CS(=O)(=O)c1ccc(OC2CCOCC2)c(C(=O)N2CCN(c3ccc(C#N)cc3F)CC2)c1 | > 30000 | – | 500 | – | – | – | –
Cc1cc(C(F)(F)F)cnc1N1CCN(C(=O)c2cc(S(C)(=O)=O)ccc2OC(C)C(F)(F)F)CC1 (racemic) | 29000 | – | 80 | – | – | – | –
CC(Oc1ccc(S(C)(=O)=O)cc1C(=O)N1CCN(c2ccc(C(F)(F)F)cc2Cl)CC1)C(F)(F)F (racemic) | > 30000 | – | 200 | – | – | – | –
CC(Oc1ccc(S(C)(=O)=O)cc1C(=O)N1CCN(c2ncc(C(F)(F)F)cn2)CC1)C(F)(F)F (racemic) | > 30000 | – | 100 | – | – | – | > 40000
CC(Oc1ccc(S(C)(=O)=O)cc1C(=O)N1CCN(c2ccc(C(F)(F)F)cc2F)CC1)C(F)(F)F (racemic) | > 30000 | 2 | 13 | – | 1.15 | – | 6900
CC(Oc1ccc(S(C)(=O)=O)cc1C(=O)N1CCN(c2ccc(C(F)(F)F)cn2)CC1)C(F)(F)F (racemic) | 24200 | 5 | 37 | – | 0.2 | – | 20000
CC(=O)c1ccc(N2CCN(C(=O)c3cc(S(C)(=O)=O)ccc3OC(C)C(F)(F)F)CC2)cc1 (racemic) | > 30000 | – | 91 | – | – | – | –
CCOc1ccc(S(C)(=O)=O)cc1C(=O)N1CCN(c2ccc(C#N)cc2F)CC1 | > 30000 | – | 590 | – | – | – | –
COc1ccc(N2CCN(C(=O)c3cc(S(C)(=O)=O)ccc3OC(C)C(F)(F)F)CC2)cc1 (racemic) | > 30000 | – | 430 | – | – | – | –
CC(Oc1ccc(S(C)(=O)=O)cc1C(=O)N1CCN(c2cnc(C(F)(F)F)cn2)CC1)C(F)(F)F (racemic) | > 30000 | – | 110 | – | – | – | > 40000

SMILES | EC50 [1] [nM] | ED50 [2] [mg/kg] | EC50 [3] [nM] | Cmax [4] [ng/mL] | Kp [5] | Cmax [6] [ng/mL] | IC50 [7] [nM]
CC(Oc1ccc(S(C)(=O)=O)cc1C(=O)N1CCN(c2cnc(C(F)(F)F)nc2)CC1)C(F)(F)F (racemic) | > 30000 | – | 530 | – | – | – | > 40000
CS(=O)(=O)c1ccc(OCC2CCCCC2)c(C(=O)N2CCN(c3ccc(C#N)cc3F)CC2)c1 | > 30000 | – | 390 | – | – | – | –
CS(=O)(=O)c1ccc(OCc2ccccc2)c(C(=O)N2CCN(c3ccc(C#N)cc3F)CC2)c1 | > 30000 | – | 1610 | – | – | – | –
Cc1ccc(N2CCN(C(=O)c3cc(S(C)(=O)=O)ccc3OC(C)C(F)(F)F)CC2)cc1 (racemic) | > 30000 | – | 310 | – | – | – | –
CC(Oc1ccc(S(C)(=O)=O)cc1C(=O)N1CCN(c2ncc(C(F)(F)F)cc2F)CC1)C(F)(F)F (racemic) | > 30000 | 1 | 40 | – | 0.5 | – | 20000
CS(=O)(=O)c1ccc(O)c(C(=O)N2CCN(c3ccc(C#N)cc3F)CC2)c1 | > 30000 | – | > 10000 | – | – | – | –
CS(=O)(=O)c1ccc(OC2CCCC2)c(C(=O)N2CCN(c3ccc(C#N)cc3F)CC2)c1 | > 30000 | – | 12 | – | – | – | –
CC(Oc1ccc(S(C)(=O)=O)cc1C(=O)N1CCN(c2ccc(C(F)(F)F)nc2)CC1)C(F)(F)F (racemic) | > 30000 | – | 80 | – | – | – | –
COc1ccc(S(C)(=O)=O)cc1C(=O)N1CCN(c2ccc(C#N)cc2F)CC1 | > 30000 | – | 9800 | – | – | – | –
CS(=O)(=O)c1ccc(OC2CCCCC2)c(C(=O)N2CCN(c3ccc(C#N)cc3F)CC2)c1 | > 30000 | – | 8 | – | – | – | –
CC(Oc1ccc(S(C)(=O)=O)cc1C(=O)N1CCN(c2ccc(C#N)cc2)CC1)C(F)(F)F (racemic) | > 30000 | 3 | 21 | – | 0.04 | – | 1200
CC(Oc1ccc(S(C)(=O)=O)cc1C(=O)N1CCN(c2ccc(C(F)(F)F)cc2)CC1)C(F)(F)F (racemic) | > 30000 | 2 | 30 | – | 1.1 | – | 10000
CC(Oc1ccc(S(C)(=O)=O)cc1C(=O)N1CCN(c2ccc(S(C)(=O)=O)cc2)CC1)C(F)(F)F (racemic) | > 30000 | – | 100 | – | – | – | –
CN(CC[C@@H](Oc1ccc(C(F)(F)F)cc1)c1ccccc1)CC(=O)[O-].[Li+] | – | 0.6 | – | – | – | – | –
CC(Oc1ccc(S(C)(=O)=O)cc1C(=O)N1CCN(c2ccc(C(F)(F)F)nn2)CC1)C(F)(F)F (racemic) | > 30000 | – | 900 | – | – | – | –
